Experimental data reported in PMC6519384 (Andrology, 2018).

Assays:
[1] = DMAU added to serum with increasing NaF, DMA measured; assay type: in vitro ADME, human; details: Table S1, Experiment 3
blood esterases = test: Ex vivo addition of DMAU to blood in different blood collection tubes; assay type: in vitro ADME, human; details: for Reduction of conversion of DMAU to DMA in NaF tubes: NaF 15 mg/mL blood; for Reduction of conversion of DMAU to DMA in NaF tubes / DMA level: 60 min at RT; for DMA level: plain tube
Summary of the method: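 Freshly drawn venous whole blood from healthy men is split into 2 mL aliquots in plain or esterase-inhibitor tubes, in duplicate. DMAU in methanol is added to 125–1000 ng/mL and held 30 or 60 min at 4 °C or 60 min at 23 °C before centrifugation. DMA is extracted twice with MTBE/hexane (50:50) and run by LC‑MS/MS. Duplicates are averaged and results given as % difference vs plain tube under the same conditions.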

[2] = Single oral dose of 200 mg DMAU in healthy men; assay type: in vivo, human; details: oral 200 mg DMAU
Summary of the method: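 Fifteen healthy men took 200 mg DMAU orally after a meal, in castor oil/benzyl benzoate or as capsule powder. Ten blood draws over 24 h went into plain tubes (kept at RT) and NaF‑containing tubes (4 °C), each held 30 min before centrifugation. DMA and DMAU were measured by LC‑MS/MS. The plain minus NaF‑EDTA DMA difference was regressed on average DMAU, split at 10 ng/mL.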

[3] = DMAU 300 ng/mL, K2EDTA (1.8 mg/mL) tube, 30 min 4 °C
[4] = DMAU 300 ng/mL, K2EDTA (1.8 mg/mL) tube, 60 min 4 °C
[5] = DMAU 300 ng/mL, K2EDTA (1.8 mg/mL) tube, 60 min RT
[6] = DMAU 300 ng/mL, NaF (1.5 mg/mL) + Na2EDTA (3 mg/mL) tube, 30 min 4 °C
[7] = DMAU 300 ng/mL, NaF (1.5 mg/mL) + Na2EDTA (3 mg/mL) tube, 60 min 4 °C
[8] = DMAU 300 ng/mL, NaF (5 mg/mL) + K2Oxalate (4 mg/mL) tube, 60 min 4 °C
[9] = DMAU 300 ng/mL, NaF (5 mg/mL) + K2Oxalate (4 mg/mL) tube, 60 min RT
[10] = DMAU 300 ng/mL, P800 tube, 30 min 4 °C
[11] = DMAU 300 ng/mL, P800 tube, 60 min 4 °C
[12] = DMAU 300 ng/mL, P800 tube, 60 min RT
[13] = DMAU 600 ng/mL, K2EDTA (1.8 mg/mL) tube, 30 min 4 °C
[14] = DMAU 600 ng/mL, K2EDTA (1.8 mg/mL) tube, 60 min 4 °C
[15] = DMAU 600 ng/mL, K2EDTA (1.8 mg/mL) tube, 60 min RT
[16] = DMAU 600 ng/mL, NaF (1.5 mg/mL) + Na2EDTA (3 mg/mL) tube, 30 min 4 °C
[17] = DMAU 600 ng/mL, NaF (1.5 mg/mL) + Na2EDTA (3 mg/mL) tube, 60 min 4 °C
[18] = DMAU 600 ng/mL, NaF (1.5 mg/mL) + Na2EDTA (3 mg/mL) tube, 60 min RT
[19] = DMAU 600 ng/mL, NaF (5 mg/mL) + K2Oxalate (4 mg/mL) tube, 30 min 4 °C
[20] = DMAU 600 ng/mL, NaF (5 mg/mL) + K2Oxalate (4 mg/mL) tube, 60 min 4 °C
[21] = DMAU 600 ng/mL, NaF (5 mg/mL) + K2Oxalate (4 mg/mL) tube, 60 min RT
[22] = DMAU 600 ng/mL, P800 tube, 30 min 4 °C
[23] = DMAU 600 ng/mL, P800 tube, 60 min 4 °C
[24] = DMAU 600 ng/mL, P800 tube, 60 min RT

CCCCCCCCCCC(=O)O[C@H]1CC[C@H]2[C@H]3[C@H]([C@@H](C)C[C@]12C)[C@H]1CCC(=O)C=C1C[C@H]3C [DMAU, dimethandrolone undecanoate]
Conversion of DMAU to DMA in serum [1]: no conversion
Reduction of conversion of DMAU to DMA in NaF tubes (blood esterases; DMAU 125 ng/mL): 72%
DMA level (blood esterases; DMAU 125 ng/mL): 1.57 ng/mL
Reduction of conversion of DMAU to DMA in NaF tubes (blood esterases; DMAU 250 ng/mL): 61.3%
DMA level (blood esterases; DMAU 250 ng/mL): 2.79 ng/mL
% difference vs. Plain (blood esterases; [3]): −56.1%
DMA (blood esterases; [3]): 1.4 ng/mL
% difference vs. Plain (blood esterases; [4]): −76.5%
DMA (blood esterases; [4]): 1.4 ng/mL
% difference vs. Plain (blood esterases; [5]): +15.2%
DMA (blood esterases; [5]): 9.7 ng/mL
% difference vs. Plain (blood esterases; [6]): −80.6%
DMA (blood esterases; [6]): 0.6 ng/mL
% difference vs. Plain (blood esterases; [7]): −77.3%
DMA (blood esterases; [7]): 1.3 ng/mL
DMA (blood esterases; DMAU 300 ng/mL, NaF (5 mg/mL) + K2Oxalate (4 mg/mL) tube, 30 min 4 °C): LLOQ
% difference vs. Plain (blood esterases; [8]): −82.2%
DMA (blood esterases; [8]): 1 ng/mL
% difference vs. Plain (blood esterases; [9]): −31.9%
DMA (blood esterases; [9]): 5.7 ng/mL
% difference vs. Plain (blood esterases; [10]): −78.1%
DMA (blood esterases; [10]): 0.7 ng/mL
% difference vs. Plain (blood esterases; [11]): −84.2%
DMA (blood esterases; [11]): 0.9 ng/mL
% difference vs. Plain (blood esterases; [12]): −20.6%
DMA (blood esterases; [12]): 6.7 ng/mL
DMA (blood esterases; DMAU 300 ng/mL, Plain tube, 30 min 4 °C): 3.3 ng/mL
DMA (blood esterases; DMAU 300 ng/mL, Plain tube, 60 min 4 °C): 5.9 ng/mL
DMA (blood esterases; DMAU 300 ng/mL, Plain tube, 60 min RT): 8.4 ng/mL
Reduction of conversion of DMAU to DMA in NaF tubes (blood esterases; DMAU 500 ng/mL): 54.3%
DMA level (blood esterases; DMAU 500 ng/mL): 5.54 ng/mL
% difference vs. Plain (blood esterases; [13]): −17.1%
DMA (blood esterases; [13]): 1.2 ng/mL
% difference vs. Plain (blood esterases; [14]): −46.4%
DMA (blood esterases; [14]): 2.3 ng/mL
% difference vs. Plain (blood esterases; [15]): +13.4%
DMA (blood esterases; [15]): 16.5 ng/mL
% difference vs. Plain (blood esterases; [16]): −30.0%
DMA (blood esterases; [16]): 1 ng/mL
% difference vs. Plain (blood esterases; [17]): −43.5%
DMA (blood esterases; [17]): 2.4 ng/mL
% difference vs. Plain (blood esterases; [18]): −29.4%
DMA (blood esterases; [18]): 10.2 ng/mL
% difference vs. Plain (blood esterases; [19]): −38.7%
DMA (blood esterases; [19]): 0.9 ng/mL
% difference vs. Plain (blood esterases; [20]): −72.7%
DMA (blood esterases; [20]): 1.2 ng/mL
% difference vs. Plain (blood esterases; [21]): −34.1%
DMA (blood esterases; [21]): 9.6 ng/mL
% difference vs. Plain (blood esterases; [22]): −42.5%
DMA (blood esterases; [22]): 0.9 ng/mL
% difference vs. Plain (blood esterases; [23]): −67.1%
DMA (blood esterases; [23]): 1.4 ng/mL
% difference vs. Plain (blood esterases; [24]): −25.9%
DMA (blood esterases; [24]): 10.8 ng/mL
DMA (blood esterases; DMAU 600 ng/mL, Plain tube, 30 min 4 °C): 1.5 ng/mL
DMA (blood esterases; DMAU 600 ng/mL, Plain tube, 60 min 4 °C): 4.3 ng/mL
DMA (blood esterases; DMAU 600 ng/mL, Plain tube, 60 min RT): 14.5 ng/mL
Reduction of conversion of DMAU to DMA in NaF tubes (blood esterases; DMAU 1000 ng/mL): 48.8%
DMA level (blood esterases; DMAU 1000 ng/mL): 8.82 ng/mL
Reduction of overestimation of DMA by collecting blood into NaF tubes (blood esterases; increasing amounts of DMAU added to blood): 30–85%
Difference in DMA concentrations between plain and NaF‐EDTA tubes ([2]; DMAU concentrations above 10 ng/mL): 22%
Mean difference in DMA concentrations between plain and NaF‐EDTA tubes ([2]; DMAU concentrations below 10 ng/mL): ~0%
